ChEMBL document CHEMBL1150285, “Combination of non-natural D-amino acid derivatives and allophenylnorstatine-dimethylthioproline scaffold in HIV protease inhibitors have high efficacy in mutant HIV” (J Med Chem, 2008)

Key:
[1] = Cytotoxicity against human MT4 cells by MTT assay; assay type: cell-based
[2] = target: Protease (Human immunodeficiency virus 1, UniProt Q9YQ12); assay: Inhibition of HIV1 protease
How it was run: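 HIV-1 protease (2 µg/mL stock in pH 5.5 acetate buffer) was mixed with test compound (10 nM solution in DMSO) in MES-NaOH buffer, pH 5.5, containing DTT, EDTA and NaCl. The mixture was preincubated 5 min at 37 °C, then started with substrate H-Lys-Ala-Arg-Val-Tyr*Phe(p-NO₂)-Glu-Ala-Nle-NH₂. After 60 min at 37 °C, the reaction was stopped with 1N HCl.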

[3] = tested on: Human immunodeficiency virus 1; assay: Antiviral activity against HIV1 3B in human MT4 cells assessed as inhibition of viral-induced cytopathic effect by MTT method; assay type: functional, organism-based; conditions: Human immunodeficiency virus 1, 3B
[4] = target: Protease (Human immunodeficiency virus 1) (UniProt Q9YQ12); conditions: at 1 nM
Chain of Protease (Human immunodeficiency virus 1) (Q9YQ12 as listed by the source): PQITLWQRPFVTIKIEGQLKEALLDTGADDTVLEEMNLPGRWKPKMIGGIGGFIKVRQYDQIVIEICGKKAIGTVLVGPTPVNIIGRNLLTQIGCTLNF

[5] = Selectivity index, ratio of CC50 for human MT4 cells to EC50 for HIV1 3B
[6] = tested on: Human immunodeficiency virus 1; assay: Antiviral activity against HIV1 3B in presence of 10% fetal calf serum and alpha1 acid glycoprotein; assay type: functional, organism-based; conditions: Human immunodeficiency virus 1, 3B
[7] = tested on: Human immunodeficiency virus 1; assay: Antiviral activity against HIV1 3B in presence of 10% fetal calf serum; assay type: functional, organism-based; conditions: Human immunodeficiency virus 1, 3B
[8] = tested on: Human immunodeficiency virus 1; assay: microbe, parasite or virus in culture; assay type: functional, organism-based; conditions: Human immunodeficiency virus 1, NL432
[9] = tested on: Human immunodeficiency virus 1; assay: microbe, parasite or virus in culture; assay type: functional, organism-based; conditions: Human immunodeficiency virus 1, NL432; remark: listed apart in the source
[10] = tested on: Human immunodeficiency virus 1; assay: Antiviral activity against wild type HIV1 NL432; assay type: functional, organism-based; conditions: Human immunodeficiency virus 1, NL432
[11] = tested on: Human immunodeficiency virus 1; assay: Antiviral activity against nelfinavir-resistant HIV1 NL432; assay type: functional, organism-based; conditions: Human immunodeficiency virus 1, NL432
[12] = tested on: Human immunodeficiency virus 1; assay: Ratio of EC50 for nelfinavir-resistant HIV1 NL432 to EC50 for wild-type HIV1 NL432; assay type: functional

Chain of Protease (Q9YQ12 whole entry): as the sequence (Q9YQ12 as listed by the source) above

| SMILES | CC50 [1] [µM] | IC50 [2] [nM] | EC50 [3] [nM] | inhibition [4] [%] | selectivity ratio ([5]; MT4 cells) | EC50 [6] [nM] | EC50 [7] [nM] | EC50 [8] [nM] | EC50 [9] [nM] | EC50 [10] [nM] | EC50 [11] [nM] | Ratio EC50 [12] | selectivity ratio ([5]; mt4) |
| --- | --- | --- | --- | --- | --- | --- | --- | --- | --- | --- | --- | --- | --- |
| Cc1ccccc1CNC(=O)[C@H]1N(C(=O)[C@@H](O)[C@H](Cc2ccccc2)NC(=O)[C@@H](CS(=O)(=O)c2cccc3ccccc23)NS(C)(=O)=O)CSC1(C)C | 19 | 0.083 | 61 | 97 | 310 | – | – | – | – | – | – | – | – |
| Cc1ccccc1CNC(=O)[C@H]1N(C(=O)[C@@H](O)[C@H](Cc2ccccc2)NC(=O)[C@@H](CS(=O)(=O)c2ccc(Cl)cc2)NS(C)(=O)=O)CSC1(C)C | – | 0.11 | – | 95 | – | – | – | – | – | – | – | – | – |
| CC(=O)N[C@H](CS(=O)(=O)c1ccc(Cl)cc1)C(=O)N[C@@H](Cc1ccccc1)[C@H](O)C(=O)N1CSC(C)(C)[C@H]1C(=O)NCc1ccccc1C | 18 | 0.22 | 47 | 80 | 380 | 1270 | 27 | 44 | 19 | 88 | 9.6 | 0.11 | – |
| Cc1ccccc1CNC(=O)[C@H]1N(C(=O)[C@@H](O)[C@H](Cc2ccccc2)NC(=O)[C@@H](CSc2cccc3ccccc23)NS(C)(=O)=O)CSC1(C)C | 4.4 | – | 6.4 | 74 | 690 | 347 | 4 | 17 | 13 | 9.3 | 0.67 | 0.07 | – |
| CC(=O)N[C@H](CSc1ccc2ccccc2c1)C(=O)N[C@@H](Cc1ccccc1)[C@H](O)C(=O)N1CSC(C)(C)[C@H]1C(=O)NCc1ccccc1C | 8.3 | – | 18 | 53 | 460 | 95 | 14 | 65 | 32 | 17 | 7.2 | 0.42 | – |
| Cc1ccc(CSC[C@@H](NS(C)(=O)=O)C(=O)N[C@@H](Cc2ccccc2)[C@H](O)C(=O)N2CSC(C)(C)[C@H]2C(=O)NCc2ccccc2C)cc1 | 8.9 | – | 17 | 58 | 520 | 110 | 14 | 58 | 43 | 17 | 1.5 | 0.09 | – |
| CC(=O)N[C@H](CSc1cccc2ccccc12)C(=O)N[C@@H](Cc1ccccc1)[C@H](O)C(=O)N1CSC(C)(C)[C@H]1C(=O)NCc1ccccc1C | 8 | – | 17 | 68 | 470 | 401 | 14 | 70 | 52 | 20 | 6.3 | 0.32 | – |
| CC(=O)N[C@H](CSCc1ccccc1)C(=O)N[C@@H](Cc1ccccc1)[C@H](O)C(=O)N1CSC(C)(C)[C@H]1C(=O)NCc1ccccc1C | 15 | – | 15 | 81 | 1000 | 96 | 16 | 40 | 21 | 18 | 5.9 | 0.33 | – |
| CC(=O)N[C@H](CS(=O)(=O)c1ccc(F)cc1)C(=O)N[C@@H](Cc1ccccc1)[C@H](O)C(=O)N1CSC(C)(C)[C@H]1C(=O)NCc1ccccc1C | > 28 | 0.27 | 105 | 79 | > 270 | – | – | – | – | – | – | – | – |
| CC(=O)N[C@H](CS(=O)(=O)c1ccc2ccccc2c1)C(=O)N[C@@H](Cc1ccccc1)[C@H](O)C(=O)N1CSC(C)(C)[C@H]1C(=O)NCc1ccccc1C | 16 | 0.086 | 28 | 96 | 570 | – | – | – | – | – | – | – | – |
| Cc1c(O)cccc1C(=O)N[C@@H](CSc1ccccc1)[C@H](O)CN1C[C@H]2CCCC[C@H]2C[C@H]1C(=O)NC(C)(C)C | – | – | – | 29 | 690 | 606 | 21 | – | – | – | – | 12 | – |
| COc1ccc(CSC[C@@H](NC(C)=O)C(=O)N[C@@H](Cc2ccccc2)[C@H](O)C(=O)N2CSC(C)(C)[C@H]2C(=O)NCc2ccccc2C)cc1 | – | 0.18 | – | 87 | 1300 | 89 | – | – | – | – | – | 0.14 | – |
| Cc1ccccc1CNC(=O)[C@H]1N(C(=O)[C@@H](O)[C@H](Cc2ccccc2)NC(=O)[C@@H](CS(=O)(=O)c2ccc3ccccc3c2)NS(C)(=O)=O)CSC1(C)C | 19 | 0.09 | 81 | 98 | 230 | – | – | – | – | – | – | – | – |
| Cc1ccccc1CNC(=O)[C@H]1N(C(=O)[C@@H](O)[C@H](Cc2ccccc2)NC(=O)[C@@H](CSc2ccc3ccccc3c2)NS(C)(=O)=O)CSC1(C)C | 6.1 | – | 13 | 67 | 470 | 88 | 8 | 31 | 23 | 17 | 0.8 | 0.05 | – |
| Cc1ccccc1CNC(=O)[C@H]1N(C(=O)[C@@H](O)[C@H](Cc2ccccc2)NC(=O)[C@@H](CSCc2ccccc2)NS(C)(=O)=O)CSC1(C)C | 9.8 | – | 17 | 66 | 580 | 88 | 18 | 63 | 55 | 20 | 1.8 | 0.09 | – |
| CC(C)c1nc(CN(C)C(=O)N[C@H](C(=O)N[C@@H](Cc2ccccc2)C[C@H](O)[C@H](Cc2ccccc2)NC(=O)OCc2cncs2)C(C)C)cs1 [RITONAVIR] | – | – | – | 90 | – | 422 | 24 | – | – | – | – | – | – |
| CSC[C@H](NC(=O)COc1cccc2cnccc12)C(=O)N[C@@H](Cc1ccccc1)[C@H](O)C(=O)N1CSC[C@H]1C(=O)NC(C)(C)C | – | – | – | 40 | – | 529 | – | 201 | 237 | 36 | 84 | 2.3 | > 1400 |
| CC(=O)N[C@H](CS(=O)(=O)c1cccc2ccccc12)C(=O)N[C@@H](Cc1ccccc1)[C@H](O)C(=O)N1CSC(C)(C)[C@H]1C(=O)NCc1ccccc1C | 16 | 0.09 | 40 | 97 | 400 | – | – | – | – | – | – | – | – |
| CC(=O)N[C@H](CCc1ccccc1)C(=O)N[C@@H](Cc1ccccc1)[C@H](O)C(=O)N1CSC(C)(C)[C@H]1C(=O)NCc1ccccc1C | > 31 | – | 51 | 45 | > 610 | 155 | 25 | 101 | 132 | 78 | 18 | 0.23 | – |
| CC(=O)N[C@H](CSCc1ccc(C)cc1)C(=O)N[C@@H](Cc1ccccc1)[C@H](O)C(=O)N1CSC(C)(C)[C@H]1C(=O)NCc1ccccc1C | 8.8 | – | 12 | 76 | 730 | 84 | 12 | 41 | 27 | 22 | 3.6 | 0.16 | – |
